Experimental data of several laboratories.
Compare with care: the assays were run in different laboratories.
Target: BMP-2-inducible protein kinase (BMP2K, Homo sapiens, UniProt Q9NSY1)

The inhibition of CC#CC(=O)N1CCC[C@H]1c1nc(-c2ccc(C(=O)Nc3ccccn3)cc2)c2c(N)nccn12 is reported as 26% (enzyme activity; inhibitor; 1 µM).
With COc1ccc2[nH]c3c4[nH]c5ccc(OC)cc5c4c4c(c3c2c1)C(=O)NC4=O the remaining binding was 76% (binding; 1 µM).
CNS(=O)(=O)c1ccc(Nc2ncc(C(F)(F)F)c(N3CCC[C@](C)(O)C3)n2)c(C)c1 has a remaining binding of 79% (binding; competition with immobilised ligand; 1 µM).
The remaining binding of CCCCC(=O)Nc1ccc(-c2ccc3ncn(CCC)c(=O)c3c2)cn1 is reported as 98% (binding; competition with immobilised ligand; 0.5 µM).
With C[C@]1(O)CCCN(c2nc(Nc3ccc(S(=O)(=O)N[C@H]4CC[C@H](CN5CCN(c6ccc(C7CCC(=O)NC7=O)cc6F)CC5)CC4)cc3Cl)ncc2C(F)(F)F)C1 (some centres unmarked) the remaining binding was 99% (binding; competition with immobilised ligand; 1 µM).
For COc1ccc2oc(-c3ccc4nc(N)oc4c3)c/c(=N\c3ccccc3NC(=O)CCN)c2c1, the remaining binding was 105% (binding; 1 µM).
For C=CC(=O)N1CCC[C@@H](n2nc(-c3ccc(Oc4ccccc4)cc3)c3c(N)ncnc32)C1, the inhibition was 17% (enzyme activity; inhibitor; 1 µM).
C[C@H]1CC[C@H](n2c3cnccc3c3cnc(Nc4ccc5c(n4)CCN(C(=O)CO)C5)nc32)CC1 has a remaining signal of 17% (cell-free assay; 1 µM).
